In article PMC10950693 (International Journal for Parasitology: Drugs and Drug …, 2024):

Experiment: Cytotoxicity against murine macrophages, alamarBlue, 24 h
Type: cell-based
Settings: mouse, J774A.1 murine macrophages
Method in brief: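 J774A.1 macrophages were kept in DMEM with 10% FBS at 37 °C, 5% CO2. Cells were seeded at 10^4/well and allowed 3–4 h to adhere. Serial dilutions were added with 10% alamarBlue for 24 h at 37 °C, 5% CO2, then fluorescence was read. CC50 was derived by four-parameter variable-slope nonlinear regression.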

**Q.** Which CC50 at 24 h does the source give for `CCCCCCCCCCCCCCCCOP(=O)([O-])OCC[N+](C)(C)C` [M, miltefosine] here?
**A.** Its CC50 at 24 h is 72.2 ± 8.85 µM.

**Q.** Which CC50 at 24 h does the source give for `O=C(Cn1ccnc1[N+](=O)[O-])NCc1ccccc1` [B, benznidazole] here?
**A.** The CC50 at 24 h was 399.9 ± 1.4 µM.
